ChEMBL document CHEMBL1129428 (J Med Chem, 1996)

How the values were obtained:
[1] = Partition coefficient (logP); type: physicochemical; conditions: octanol/water
Outline: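 Partition between 1-octanol and buffer at pH 7.4, with solutions prepared in 1-octanol before buffer is added. Quantified by UV, using λmax and ε values measured in 1-octanol.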

Mus musculus [2] = test: Anticonvulsant activity after intraperitoneal injection into mice by using MES screen test after 0.5 hr; type: functional
Mus musculus [3] = test: Anticonvulsant activity after intraperitoneal injection into mice measured in a maximal electroshock scree (MES) screen; type: functional
Mus musculus [4] = test: Compound was tested for toxicity after intraperitoneal injection into mice by using toxicity screen test after 4 hr; type: organism-based; conditions: in vivo, ip
Outline: (§1)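 Mice injected intraperitoneally at 30, 100 and 300 mg/kg and examined 0.5 and 4 h afterwards. Each entry is the minimum dose giving activity (MES protection, scPTZ protection, or rotorod failure for neurotoxicity) in half or more of the mice. Activity is called absent if nothing occurs at 300 mg/kg.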

Rattus norvegicus [5] = test: Compound was tested for anticonvulsant activity after Oral Administration into Rats by using MES screen test after 4h,dose 50 mg/kg; number of rats out of four which were protected; type: functional
Outline: (§2)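 Rats received the compound orally. […] Rats were tested in the MES screen at 0.25, 0.5, 1, 2 and 4 h. Each value is the number of rats protected out of 4. The test followed NINDS procedures.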

Rattus norvegicus [6] = test: Compound was tested for anticonvulsant activity after Oral Administration into Rats by using MES screen test after 2h,dose 50 mg/kg; number of rats out of four which were protected; type: functional; outline: as §2
Rattus norvegicus [7] = test: Compound was tested for anticonvulsant activity after Oral Administration into Rats by using MES screen test after 0.25h,dose 50 mg/kg; No activity was demonstarted; type: functional, organism-based; parameters: dose 50 mg/kg; outline: as §2
Rattus norvegicus [8] = test: Compound was tested for anticonvulsant activity after Oral Administration into Rats by using MES screen test after 0.5h,dose 50 mg/kg; number of rats out of four which were protected.; type: functional; outline: as §2
Rattus norvegicus [9] = test: Compound was tested for anticonvulsant activity after Oral Administration into Rats by using MES screen test after 1h,dose 50 mg/kg; number of rats out of four which were protected; type: functional; outline: as §2
Mus musculus [10] = test: Anticonvulsant activity after intraperitoneal injection into mice by using scPTZ screen after 0.5 hr; type: functional
Mus musculus [11] = test: Compound was tested for anticonvulsant activity after intraperitoneal injection into mice by using MES screen test after 0.5 hr; type: functional; conditions: ip; outline: as §1
Mus musculus [12] = test: Compound was tested for anticonvulsant activity after intraperitoneal injection into mice by using scPTZ screen test after 0.5 hr; type: functional; conditions: ip; outline: as §1
[13] = Compound was tested for toxicity after intraperitoneal injection into mice by using neurotoxicity screen test after 2 hr; type: organism-based; conditions: mouse, in vivo, ip
Outline: (§3)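 Quantitative intraperitoneal mouse testing in the MES, scPTZ or rotorod neurotoxicity screens at the peak time given for each compound (0.25–2 h). ED50 or TD50 reported in mg/kg with 95% CI and slope (SE).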

Rattus norvegicus [14] = test: Compound was tested for anticonvulsant activity after Oral Administration into Rats by using MES screen test after 0.25h,dose 50 mg/kg; number of rats out of four which were protected; type: functional; outline: as §2
Rattus norvegicus [15] = test: Compound was tested for anticonvulsant activity after Oral Administration into Rats by using MES screen test after 0.5h,dose 50 mg/kg; number of rats out of four which were protected; type: functional; outline: as §2
Mus musculus [16] = test: Compound was tested for anticonvulsant activity after intraperitoneal injection into mice by using MES screen test after 1 hr; type: functional; conditions: ip; outline: as §3
[17] = Compound was tested for toxicity after intraperitoneal injection into mice by using neurotoxicity screen test after 4 hr; type: organism-based; conditions: mouse, in vivo, ip; outline: as §1
Rattus norvegicus [18] = test: Compound was tested for anticonvulsant activity after Oral Administration into Rats by using MES screen test after 0.25h,dose 12.5 mg/kg; No activity was demonstarted; type: functional, organism-based; parameters: dose 12.5 mg/kg; outline: as §2
Rattus norvegicus [19] = test: Compound was tested for anticonvulsant activity after Oral Administration into Rats by using MES screen test after 4h,dose 12.5 mg/kg; number of rats out of four which were protected; type: functional; outline: as §2
Rattus norvegicus [20] = test: Anticonvulsant activity after oral administration into rats; type: functional; parameters: concentration or dose not given beside the values
Rattus norvegicus [21] = test: Compound was tested for anticonvulsant activity after Oral Administration into Rats by using MES screen test after 1h,dose 12.5 mg/kg; number of rats out of four which were protected; type: functional; outline: as §2
Rattus norvegicus [22] = test: Compound was tested for anticonvulsant activity after Oral Administration into rat by using MES screen test after 2 hr; type: functional
Outline: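 Rats dosed orally, typically at 50 mg/kg first, then mostly 12.5 mg/kg (some compounds at 30 mg/kg), and tested by maximal electroshock. Four rats per compound, scored at 0.25, 0.5, 1, 2 and 4 h as the number of rats protected out of 4.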

[23] = Compound was tested for toxicity after oral administration in rat by using neurotoxicity screen test after 0.25-24 hr; type: organism-based; conditions: in vivo
Outline: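 Rat neurotoxicity after oral dosing, observed at 0.25, 0.5, 1, 2, 4, 6, 8 and 24 h (8 h omitted for one compound).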

[24] = Protection index = TD50/ED50; type: ADME; conditions: read-out: PI
Mus musculus [25] = test: Compound was tested for anticonvulsant activity after intraperitoneal injection into mice by using scPTZ screen test after 1 hr; type: functional; conditions: ip; outline: as §3
Rattus norvegicus [26] = test: Compound was tested for anticonvulsant activity after Oral Administration into Rats by using MES screen test after 2h,dose 12.5 mg/kg; number of rats out of four which were protected; type: functional; outline: as §2
Mus musculus [27] = test: Anticonvulsant activity after intraperitoneal injection into mice by using scPTZ screen test after 4 hr; type: functional
Mus musculus [28] = test: Compound was tested for anticonvulsant activity after intraperitoneal injection into mice by using MES screen test after 2 hr; type: functional; conditions: ip; outline: as §3
Mus musculus [29] = test: Compound was tested for anticonvulsant activity after intraperitoneal injection into mice by using scPTZ screen test after 2 hr; type: functional; conditions: ip; outline: as §3
[30] = Protection index = TD50/ED50 (MES); conditions: mouse, in vivo; read-out: PI
Mus musculus [31] = test: Toxicity after intraperitoneal injection into mice by using toxicity screen test after 0.5 hr; type: organism-based; conditions: in vivo, ip; outline: as §1
Rattus norvegicus [32] = test: Compound was tested for anticonvulsant activity after Oral Administration into Rats by using MES screen test after 4h,dose 12.5 mg/kg; No activity was demonstarted; type: functional, organism-based; parameters: dose 12.5 mg/kg; outline: as §2
Rattus norvegicus [33] = test: Compound was tested for anticonvulsant activity after Oral Administration into Rats by using MES screen test after 0.5h,dose 12.5 mg/kg; No activity was demonstarted; type: functional, organism-based; parameters: dose 12.5 mg/kg; outline: as §2
Rattus norvegicus [34] = test: Compound was tested for anticonvulsant activity after Oral Administration into Rats by using MES screen test after 1h,dose 12.5 mg/kg; No activity was demonstarted; type: functional, organism-based; parameters: dose 12.5 mg/kg; outline: as §2

Row | SMILES | Dose (Mus musculus [2]) [mg/kg] | Dose (Mus musculus [3]) [mg/kg] | Dose (Mus musculus [4]) [mg/kg] | Activity (Rattus norvegicus [5]) | Activity (Rattus norvegicus [6]) | Activity (Rattus norvegicus [8]) | Activity (Rattus norvegicus [9]) | Dose (Mus musculus [10]) [mg/kg] | TD50 at 2 h [13] [mg/kg] | Activity (Rattus norvegicus [18]) | Activity (Rattus norvegicus [26]) | also measured
1 | COc1ccc(Oc2ccc(/C=N/NC(N)=O)cc2)cc1 | 100 | 100 | 300 | 4 | 4 | 4 | 4 |  |  |  |  | logP [1]: 1.29; Activity (Rattus norvegicus [7]): No activity
2 | NC(=O)N/N=C/c1ccc(Oc2ccccc2F)cc1 | 100 | 300 |  | 4 | 4 |  | 4 | 300 | 170 |  |  | ED50 (Mus musculus [11]): 20.7 mg/kg; ED50 (Mus musculus [12]): > 220 mg/kg; Activity (Rattus norvegicus [14]): 2; Activity (Rattus norvegicus [15]): 4
3 | CCCc1ccc(Oc2ccc(/C=N/NC(N)=O)cc2)cc1 | 100 | 100 | 300 |  |  |  |  | 300 |  | No activity | 4 | ED50 (Mus musculus [16]): 11 mg/kg; TD50 at 4 h [17]: 243 mg/kg; Activity (Rattus norvegicus [19]): 2; Activity (Rattus norvegicus [20]): 1; Activity (Rattus norvegicus [21]): 2; ED50 (Rattus norvegicus [22]): 2.63 mg/kg; TD50 [23]: > 500 mg/kg; selectivity ratio [24]: 3.05; ED50 (Mus musculus [25]): 79.6 mg/kg
4 | NC(=O)N/N=C/c1ccc(Oc2ccc(Cl)c(Cl)c2)cc1 | 300 | 30 | 300 | 4 | 4 | 2 | 4 |  |  |  |  | Activity (Rattus norvegicus [7]): No activity
5 | NC(=O)N/N=C/c1ccc(Sc2ccc(Br)cc2)cc1 | 100 | 30 | 300 |  |  |  |  |  | 123 | No activity | 4 | Dose (Mus musculus [27]): 300 mg/kg; ED50 (Mus musculus [28]): 24.4 mg/kg; ED50 (Mus musculus [29]): > 200 mg/kg; Activity (Rattus norvegicus [19]): 4; Activity (Rattus norvegicus [20]): 1; Activity (Rattus norvegicus [21]): 3; selectivity ratio [30]: 5.03
6 | NC(=O)N/N=C/c1ccc(Sc2ccc(Cl)cc2)cc1 | 100 | 30 | 100 | 4 | 4 | 4 | 4 | 300 | 53.2 |  |  | ED50 (Mus musculus [16]): 16.2 mg/kg; Activity (Rattus norvegicus [14]): 1; ED50 (Mus musculus [25]): > 120 mg/kg; selectivity ratio [30]: 3.28
7 | N=C(N)N/N=C/c1ccc(Sc2ccc(F)cc2)cc1 | 300 |  | 100 |  |  |  |  | 30 |  | No activity | 1 | Dose (Mus musculus [27]): 30 mg/kg; Dose (Mus musculus [31]): 100 mg/kg; Activity (Rattus norvegicus [32]): No activity; Activity (Rattus norvegicus [33]): No activity; Activity (Rattus norvegicus [34]): No activity
